≈ marks a conversion by molar mass, not a printed value. Calls of active or inactive are those of the source. The calls are words filed in the database; no cut-off is given here.
What was measured:
[1] = tested on: HCT-8; assay: Cytotoxicity against human HCT8 cells; format: functional, cell-based
[2] = tested on: Bel-7402; assay: Cytotoxicity against human Bel7402 cells; format: functional, cell-based
[3] = tested on: BGC-823; assay: Cytotoxicity against human BGC823 cells; format: functional, cell-based
[4] = tested on: A549; assay: Cytotoxicity against human A549 cells; format: functional, cell-based
[5] = tested on: A2780; assay: Cytotoxicity against human A2780 cells; format: functional, cell-based
[6] = tested on: Human immunodeficiency virus 1; assay: Binding affinity to HIV1 recombinant Vif at 20 ug/ml
Outline: (§1)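 Recombinant gp41, Vif or APOBEC3G each immobilized on a CM5 sensor chip in a separate flow cell. Binding monitored by surface plasmon resonance on a BIAcore instrument.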

[7] = target: DNA dC->dU-editing enzyme APOBEC-3G (Homo sapiens) (UniProt Q9HC16); assay: Binding affinity to human recombinant APOBEC3G at 20 ug/ml; outline: as §1
[8] = tested on: Human immunodeficiency virus 1; assay: Binding affinity to HIV1 recombinant gp41 at 20 ug/ml; outline: as §1
[9] = tested on: Human immunodeficiency virus 1; assay: Antiviral activity against HIV1 infected in human HEK293 cells assessed as inhibition of viral replication; format: functional, organism-based
Outline: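 VSVG-pseudotyped HIV-luc virus system in HEK-293 cells, used to assess inhibition of HIV-1 replication.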

[10] = tested on: Human immunodeficiency virus 1; assay: Antiviral activity against HIV1 3B infected in human MT4 cells after 5 days by p24 antigen detection assay; format: functional, organism-based; conditions: Human immunodeficiency virus 1, 3B, MT4, 120 h
Outline: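 MT-4 cells infected with 10000 TCID50 HIV-1 IIIB for 2 h at 37 °C, washed, then plated at 5 × 10^4 cells per well. Compounds added from 250 µg/mL in fivefold serial dilutions, five dilutions with four replicates each. Cultures held 5 d at 37 °C in 5% CO2. On day 3 half the supernatant was replaced with fresh compound or medium. On day 5 supernatant p24 measured, inhibition computed relative to virus control, and IC50 taken by linear regression.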

[11] = tested on: Human immunodeficiency virus 1; assay: Antiviral activity against HIV1 3B infected in human MAGI cells after 40 to 48 hrs assessed as inhibition of viral life cycle; format: functional, organism-based; conditions: Human immunodeficiency virus 1, 3B
Outline: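 HeLa-CD4-LTR-β-gal (MAGI) indicator cells plated at 6000 per well and infected with 2000 TCID50 HIV-1 IIIB. Compounds added in fourfold serial dilutions, five dilutions with four replicates each, at a final top concentration of half the 200 µg/mL stock dilution. Cells incubated 40–48 h at 37 °C in 5% CO2, then fixed, stained, and blue cells counted by microscopy. Single-round infection.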

[12] = tested on: Candida albicans; assay: Effect on brefeldin A MIC against Candida albicans isolate GU4 in presence of 30 uM compound by two fold dilution method
[13] = tested on: Candida albicans; assay: Multidrug reversal activity in Candida albicans isolate GU5 assessed as brefeldin A MIC in presence of 30 uM compound expressing CDR1 and CDR2 by two fold dilution method

Chain of DNA dC->dU-editing enzyme APOBEC-3G (Homo sapiens) (Q9HC16 whole entry): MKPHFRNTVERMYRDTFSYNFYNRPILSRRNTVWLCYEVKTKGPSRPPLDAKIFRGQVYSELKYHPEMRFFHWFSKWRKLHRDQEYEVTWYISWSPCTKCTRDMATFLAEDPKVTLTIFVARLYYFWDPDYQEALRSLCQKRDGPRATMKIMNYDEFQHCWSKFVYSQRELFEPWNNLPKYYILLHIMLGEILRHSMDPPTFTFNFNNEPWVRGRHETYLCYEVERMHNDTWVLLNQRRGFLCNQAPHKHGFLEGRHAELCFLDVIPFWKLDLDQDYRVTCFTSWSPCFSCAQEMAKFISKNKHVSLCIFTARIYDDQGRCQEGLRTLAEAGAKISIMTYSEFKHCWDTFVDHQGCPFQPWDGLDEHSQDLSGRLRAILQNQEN

SMILES | Activity [1] | Activity [2] | Activity [3] | Activity [4] | Activity [5] | RU [6] [pg/mm2] | RU [7] [pg/mm2] | RU [8] [pg/mm2] | Activity [9] | IC50 [10] [µg/mL] | IC50 [11] [µg/mL] | MIC [12] [µg/mL] | MIC [13] [µg/mL]
O=C1C(c2ccc(O)c(O)c2)=C2C(=C(c3ccc(O)c(O)c3)C(=O)N2CCc2ccc(OS(=O)(=O)O)cc2)c2cc(O)c(O)cc21 | inactive | inactive | inactive | inactive | inactive | 529 | 765 | 1490 | inactive |  |  |  | 
O=C1C(c2ccc(O)c(OS(=O)(=O)O)c2)=c2c(c3c(n2CCc2ccc(O)cc2)=C(c2ccc(O)c(OS(=O)(=O)O)c2)C(=O)c2cc(O)c(O)cc2-3)-c2cc(O)c(O)cc21 [BACULIFERIN C] | inactive | inactive | inactive | inactive | inactive | 296 | 886 | 116 | inactive | 8.4 (≈ 9.79 µM) | 1.2 (≈ 1.4 µM) |  | 
O=c1oc2cc(O)c(O)cc2c2c1[nH]c1c(=O)oc3cc(O)c(O)cc3c12 | inactive | inactive | inactive | inactive | inactive | 11.7 |  |  | inactive |  |  |  | 
O=C1C(c2ccc(O)c(O)c2)=c2c(c3c(n2CCc2ccc(O)cc2)=C(c2ccc(O)c(OS(=O)(=O)O)c2)C(=O)c2cc(O)c(OS(=O)(=O)O)cc2-3)-c2cc(OS(=O)(=O)O)c(O)cc21 [BACULIFERIN H] | inactive | inactive | inactive | inactive | inactive | 259 | 578 | 76.2 | inactive | 1.4 (≈ 1.49 µM) | 1.3 (≈ 1.39 µM) |  | 
O=C(O)CN1C(=O)C(c2ccc(O)c(O)c2)=C2C1=C(c1ccc(O)c(O)c1)C(=O)c1cc(O)c(O)cc12 [BACULIFERIN N] | inactive | inactive | inactive | inactive | inactive | 597 |  | 953 | inactive | 4.4 (≈ 8.74 µM) | < 0.1 |  | 
O=C1C(c2ccc(O)c(O)c2)=C2C(=C(c3ccc(O)c(O)c3)C(=O)N2CCc2ccc(O)cc2)c2cc(O)c(O)cc21 [BACULIFERIN K] | inactive | inactive | inactive | inactive | inactive | 448 |  | 523 | inactive | 5.5 (≈ 9.73 µM) | < 0.4 |  | 
O=C1C(c2ccc(O)c(O)c2)=c2c(c3c(n2CCc2ccc(O)cc2)=C(c2ccc(O)c(O)c2)C(=O)c2cc(O)c(OS(=O)(=O)O)cc2-3)-c2cc(OS(=O)(=O)O)c(O)cc21 [BACULIFERIN D] | inactive | inactive | inactive | inactive | inactive |  |  |  | inactive |  |  | 12.5 | 50
O=C1C(c2ccc(O)c(O)c2)=C2C(=C(c3ccc(OS(=O)(=O)O)c(O)c3)C(=O)N2CCc2ccc(O)cc2)c2cc(O)c(O)cc21 | inactive | inactive | inactive | inactive | inactive | 638 |  | 1350 | inactive |  |  |  | 
O=C1C(c2ccc(O)c(O)c2)=c2c(c3c(n2CCc2ccc(O)cc2)=C(c2ccc(O)c(OS(=O)(=O)O)c2)C(=O)c2cc(O)c(OS(=O)(=O)O)cc2-3)-c2cc(O)c(O)cc21 [BACULIFERIN E] | inactive | inactive | inactive | inactive | inactive | 362 | 992 | 109 | inactive | 4.6 (≈ 5.36 µM) | 2.7 (≈ 3.15 µM) | 12.5 | 50

From ChEMBL document CHEMBL1212851, “Baculiferins A-O, O-sulfated pyrrole alkaloids with anti-HIV-1 activity, from the Chinese marine sponge Iotrochota baculifera” (Bioorg Med Chem, 2010)
